Laboratory results reported in PMC9742152 (ChemMedChem, 2022).
Where two headings read alike, the source gives them in different places. Each block holds one compound with its values, some of them ahead of it.

What was measured:
[1] = tested on: MCF-7 breast cancer cells; test: Anti-proliferative assay, MCF-7 cells; type: cell-based, human; conditions: read-out: GI50 MCF-7
Outline: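 MCF-7 cells kept at 37 °C, 5% CO2 in RPMI 1640 with 17% FBS, 2 mM L-glutamine and gentamicin, in full (not estrogen-deprived) media; seeded 5000 cells/well, grown 24 h without compound, then exposed to test compound at 10−9–10−4 M or vehicle. Cell protein measured by sulforhodamine B staining at 96 h; GI50 is the mean of two determinations.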

[2] = tested on: MDA MB-231 breast cancer cells; test: Anti-proliferative assay, MDA MB-231 cells; type: cell-based, human; conditions: read-out: GI50 MDA MB-231
Outline: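 MDA MB-231 cells kept at 37 °C, 5% CO2 in RPMI-1640 with 10% FBS, penicillin and streptomycin; seeded 8000 cells/well, allowed to adhere 24 h, then given test compound or vehicle. BrdU incorporation kit assay run at 48 h; signal expressed as percent of mean control to derive GI50; experiments in triplicate, mean of three determinations.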

Bovine brain tubulin [3] = test: Inhibition of tubulin assembly; type: biochemical; conditions: for IC50: read-out: Tubulin assembly IC50, 10 μM tubulin, mean ±SD
Bovine brain tubulin [4] = test: Inhibition of [3H]colchicine binding to tubulin; conditions: 5 μM inhibitor, 5.0 μM [3H]colchicine, 1.0 μM tubulin, mean ±SD
steroid sulfatase (STS) [5] = molecular target: T1, steroid sulfatase (STS) (Homo sapiens, UniProt P08842); test: In vitro cell-free sulfatase assay, JEG-3 lysate; type: biochemical
T1 sequence (P08842 22-583): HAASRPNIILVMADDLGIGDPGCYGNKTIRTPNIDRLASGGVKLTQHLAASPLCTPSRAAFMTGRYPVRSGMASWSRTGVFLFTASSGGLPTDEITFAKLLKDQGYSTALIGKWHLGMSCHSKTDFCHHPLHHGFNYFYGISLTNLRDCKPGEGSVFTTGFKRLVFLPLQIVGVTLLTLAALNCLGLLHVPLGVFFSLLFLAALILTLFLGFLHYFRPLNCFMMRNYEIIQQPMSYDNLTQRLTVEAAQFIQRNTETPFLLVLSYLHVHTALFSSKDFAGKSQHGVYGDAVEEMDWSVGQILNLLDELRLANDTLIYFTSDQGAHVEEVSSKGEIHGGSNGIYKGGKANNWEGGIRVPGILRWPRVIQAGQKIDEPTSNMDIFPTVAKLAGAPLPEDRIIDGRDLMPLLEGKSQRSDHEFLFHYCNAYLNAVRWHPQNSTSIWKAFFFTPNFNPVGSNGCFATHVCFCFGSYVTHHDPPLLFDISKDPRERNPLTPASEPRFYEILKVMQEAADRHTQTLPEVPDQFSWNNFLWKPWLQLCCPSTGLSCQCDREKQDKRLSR

steroid sulfatase (STS) [6] = molecular target: T1, steroid sulfatase (STS); test: In vitro whole cell sulfatase assay, intact JEG-3 cells; type: cell-based
[7] = Hydrolysis in wet DMSO-d6 at 25 °C followed by 1H NMR; conditions: for % hydrolysed (conversion into the phenol) after 30 days: wet DMSO-d6, room temperature, water/substrate ~60:1
[8] = cited from earlier work
HOP-62 = test: NCI 60-cell line assay, Lung HOP-62; type: cell-based
HCT-116 = test: NCI 60-cell line assay, Colon HCT-116; type: cell-based
SF-539 = test: NCI 60-cell line assay, CNS SF-539; type: cell-based; conditions: read-out: GI50 CNS SF-539
UACC-62 = test: NCI 60-cell line assay, Melanoma UACC-62; type: cell-based
OVCAR-3 = test: NCI 60-cell line assay, Ovarian OVCAR-3; type: cell-based
SN12C = test: NCI 60-cell line assay, Renal SN12C; type: cell-based; conditions: read-out: GI50 Renal SN12C
NCI-60 cell line panel = test: NCI 60-cell line assay, mean over whole panel; type: cell-based; conditions: for IC50: read-out: MGM (mean concentration that caused 50% growth inhibition in all 60 cell lines)
[9] = wet DMSO-d6, 25 °C, 0 days, 1H NMR
[10] = wet DMSO-d6, 25 °C, 15 days, 1H NMR
[11] = wet DMSO-d6, 25 °C, 30 days, 1H NMR
[12] = MCF-7, full media, 96 h, mean of two determinations
[13] = Homo sapiens, HOP-62, read-out: GI50 Lung HOP-62
[14] = Homo sapiens, HCT-116, read-out: GI50 Colon HCT-116
[15] = Homo sapiens, UACC-62, read-out: GI50 Melanoma UACC-62
[16] = Homo sapiens, OVCAR-3, read-out: GI50 Ovarian OVCAR-3
[17] = NCI-60, mean of three determinations

Structure (SMILES): C[C@]12CC[C@@H]3c4cc(OC(F)F)c(OS(N)(=O)=O)cc4CC[C@H]3[C@@H]1CCC2=O [Compound 16, 2-Difluoromethoxy-3-sulfamoyloxyestra-1,3,5(10)-trien-17-one]
GI50 ([1]; Homo sapiens, MCF7, 96 h): 580 nM
GI50 ([2]; Homo sapiens, MDA-MB-231, 48 h): 990 nM
IC50 (Bovine brain tubulin [3]): 4300 ± 200 nM
Colchicine binding (% Inhibition) (Bovine brain tubulin [4]): 32 ± 4%
IC50 (steroid sulfatase (STS) [5]): 56 nM
IC50 (steroid sulfatase (STS) [6]): 5.6 nM

times more potent than 16, JEG-3 lysate assay (steroid sulfatase (STS) [5]; vs 16): about 3 times
times more potent than 16, whole cells (steroid sulfatase (STS) [6]; vs 16): about 100 times
% of the compound in the reaction mixture, 0 days [7, 9]: 100%
% of the compound in the reaction mixture, 15 days [7, 10]: 24%
% of the compound in the reaction mixture, 30 days [7, 11]: 5%
Structure (SMILES): C[C@]12CC[C@@H]3c4cc(C(F)F)c(OS(N)(=O)=O)cc4CC[C@H]3[C@@H]1CCC2=O [Compound 23, 2-difluoromethylestrone sulfamate, reference compound]

Structure (SMILES): COc1ccc(/C=C\c2cc(OC)c(OC)c(OC)c2)cc1O [CA-4, combretastatin A-4, reference compound]
Colchicine binding (% Inhibition) (Bovine brain tubulin [4]): 98 ± 1%

Structure (SMILES): COc1cc2c(cc1O)CC[C@@H]1[C@@H]2CC[C@]2(C)[C@@H](OS(N)(=O)=O)CC[C@@H]12 [Compound 22]
% of the compound in the reaction mixture, 0 days [7, 9]: 0%
% of the compound in the reaction mixture, 15 days [7, 10]: 19%
% of the compound in the reaction mixture, 30 days [7, 11]: 31%

Structure (SMILES): C[C@]12CC[C@@H]3c4cc(OC(F)F)c(O)cc4CC[C@H]3[C@@H]1CC[C@@H]2O [Compound 9, 2-Difluoromethoxy-3,17β-bis-hydroxyestra-1,3,5(10)-triene]
GI50 ([1]; Homo sapiens, MCF7, 96 h): 2600 nM
GI50 ([2]; Homo sapiens, MDA-MB-231, 48 h): 3030 nM
IC50 (Bovine brain tubulin [3]): 12400 ± 100 nM

Structure (SMILES): COc1cc2c(cc1OS(N)(=O)=O)CC[C@@H]1[C@@H]2CC[C@]2(C)[C@@H](OS(N)(=O)=O)CC[C@@H]12 [Compound 4, 2-methoxyestradiol-3,17-O,O-bissulfamate, reference compound]
GI50 [1, 12]: 520 nM
IC50 (Bovine brain tubulin [3]): 2300 ± 100 nM
Colchicine binding (% Inhibition) (Bovine brain tubulin [4]): 33 ± 3%
bioavailability [8]: ~85%
% of the compound in the reaction mixture, 0 days [7]: 100%
% of the compound in the reaction mixture, 15 days [7]: 81%
% of the compound in the reaction mixture, 30 days [7]: 69%
% hydrolysed (conversion into the phenol) after 30 days ([7]; 30 days): 31%

Structure (SMILES): C[C@]12CC[C@@H]3c4cc(OC(F)F)c(O)cc4CC[C@H]3[C@@H]1CCC2=O [Compound 15, 2-Difluoromethoxy-3-hydroxyestra-1,3,5(10)-trien-17-one]
GI50 ([1]; Homo sapiens, MCF7, 96 h): > 5000 nM
GI50 ([2]; Homo sapiens, MDA-MB-231, 48 h): > 10000 nM
IC50 (Bovine brain tubulin [3]): > 20000 nM

Structure (SMILES): C[C@]12CC[C@@H]3c4cc(OC(F)F)c(O)cc4CC[C@H]3[C@@H]1CC[C@@H]2OS(N)(=O)=O [Compound 11, 2-Difluoromethoxy-3-hydroxy-17β-sulfamoyloxyestra-1,3,5(10)-triene]
GI50 ([1]; Homo sapiens, MCF7, 96 h): > 5000 nM
GI50 ([2]; Homo sapiens, MDA-MB-231, 48 h): > 10000 nM
GI50 (HOP-62; [13]): 648 nM
GI50 (HCT-116; [14]): 375 nM
GI50 (SF-539; Homo sapiens): 427 nM
GI50 (UACC-62; [15]): 460 nM
GI50 (OVCAR-3; [16]): 383 nM
GI50 (SN12C; Homo sapiens, SN12C): 1220 nM
IC50 (NCI-60 cell line panel; 60 cell): 813 nM
IC50 (Bovine brain tubulin [3]): > 20000 nM
IC50 (steroid sulfatase (STS) [5]): > 5000 nM
STS inhibition in JEG-3 lysate (in words) (steroid sulfatase (STS) [5]; JEG-3 lysate): inactive
% of the compound in the reaction mixture, 0 days [7, 9]: 0%
% of the compound in the reaction mixture, 15 days [7, 10]: 68%
% of the compound in the reaction mixture, 30 days [7, 11]: 92%

IC50 (Bovine brain tubulin [3]): 8300 ± 800 nM
Colchicine binding (% Inhibition) (Bovine brain tubulin [4]): 36 ± 3%
Structure (SMILES): COc1cc2c(cc1O)CC[C@@H]1[C@@H]2CC[C@]2(C)[C@@H](O)CC[C@@H]12 [Compound 1, 2-Methoxyestradiol, reference compound]
bioavailability [8]: ~1%

Structure (SMILES): C[C@]12CC[C@@H]3c4cc(OC(F)F)c(OS(N)(=O)=O)cc4CC[C@H]3[C@@H]1CC[C@@H]2O [Compound 12, 2-Difluoromethoxy-3-sulfamoyloxy-17β-hydroxyestra-1,3,5(10)-triene]
GI50 ([1]; Homo sapiens, MCF7, 96 h): 1100 nM
GI50 ([2]; Homo sapiens, MDA-MB-231, 48 h): 1110 nM
GI50 (HOP-62; [13]): 634 nM
GI50 (HCT-116; [14]): 406 nM
GI50 (SF-539; Homo sapiens): 313 nM
GI50 (UACC-62; [15]): 498 nM
GI50 (OVCAR-3; [16]): 386 nM
GI50 (SN12C; Homo sapiens, SN12C): 692 nM
IC50 (NCI-60 cell line panel; 60 cell): 646 nM
IC50 (Bovine brain tubulin [3]): 6600 ± 700 nM
Colchicine binding (% Inhibition) (Bovine brain tubulin [4]): 22 ± 1%
IC50 (steroid sulfatase (STS) [5]): 75 nM
IC50 (steroid sulfatase (STS) [6]): 18.6 nM

GI50 [1, 12]: 280 nM
GI50 ([2]; MDA MB-231, 48 h, mean of three determinations): 740 nM
IC50 (Bovine brain tubulin [3]): 3900 ± 500 nM
Colchicine binding (% Inhibition) (Bovine brain tubulin [4]): 19 ± 0.5%
% of the compound in the reaction mixture, 0 days [7, 9]: 100%
% of the compound in the reaction mixture, 15 days [7, 10]: 32%
% of the compound in the reaction mixture, 30 days [7, 11]: 8%
T1/2 of hydrolysis ([7]; wet DMSO-d6, estimated from Table 1): ~ 10 days
% hydrolysed (conversion into the phenol) after 30 days ([7]; 30 days): 92%
Structure (SMILES): C[C@]12CC[C@@H]3c4cc(OC(F)F)c(OS(N)(=O)=O)cc4CC[C@H]3[C@@H]1CC[C@@H]2OS(N)(=O)=O [Compound 10, 2-Difluoromethoxy-3–17β-bis-sulfamoyloxyestra-1,3,5(10)-triene]
GI50 (HOP-62; read-out: GI50 Lung HOP-62, NCI-60, mean of three determinations): 1980 nM
GI50 (HCT-116; read-out: GI50 Colon HCT-116, NCI-60, mean of three determinations): 474 nM
GI50 (SF-539; [17]): 266 nM
GI50 (UACC-62; read-out: GI50 Melanoma UACC-62, NCI-60, mean of three determinations): 564 nM
GI50 (OVCAR-3; read-out: GI50 Ovarian OVCAR-3, NCI-60, mean of three determinations): 527 nM
GI50 (SN12C; [17]): 567 nM
overall anti-proliferative activity in NCI 60-cell line panel (in words) (NCI-60 cell line panel; average GI50, NCI-60): sub-micromolar
IC50 (NCI-60 cell line panel; all 60 cell lines): 661 nM
fold less active than CA-4 in tubulin assembly (Bovine brain tubulin [3]; vs CA-4): about 3 fold
